High-throughput results as filed in PubChem.
M1 antagonist: antagonists of rat M1 muscarinic receptor. Muscarinic acetylcholine receptor M1 (Rattus norvegicus), P08482. CHO-M1 cells, Fluo-4 calcium, ACh EC80 antagonist mode; active compounds read low. B-score at 10 µM. actives 3.4% (n = 64,000). AID 628, 2007;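 active = calcium fluorescence response, raw or row-and-column corrected B-score, differing from the plate sample mean either way at a set confidence level, mostly lower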
Target sequence (P08482 whole entry, looked up): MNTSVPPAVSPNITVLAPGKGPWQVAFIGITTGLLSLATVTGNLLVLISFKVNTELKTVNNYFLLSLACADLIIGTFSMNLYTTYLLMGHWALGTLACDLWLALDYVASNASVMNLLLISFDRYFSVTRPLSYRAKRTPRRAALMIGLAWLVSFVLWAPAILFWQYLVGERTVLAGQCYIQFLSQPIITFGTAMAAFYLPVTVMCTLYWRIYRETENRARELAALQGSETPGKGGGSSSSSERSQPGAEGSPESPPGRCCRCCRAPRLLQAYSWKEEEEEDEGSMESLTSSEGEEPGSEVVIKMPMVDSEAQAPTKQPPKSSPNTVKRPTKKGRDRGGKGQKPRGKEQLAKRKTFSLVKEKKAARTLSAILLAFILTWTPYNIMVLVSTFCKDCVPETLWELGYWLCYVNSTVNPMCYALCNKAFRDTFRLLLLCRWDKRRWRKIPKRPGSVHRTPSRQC
S1P3 ag: human S1P3 receptor agonists, primary screen, cell-based, primary and confirmation, NFAT-BLA reporter. activation, % at 4.5 µM. Sphingosine 1-phosphate receptor 3 (Homo sapiens), Q99500. S1P3 NFAT-BLA reporter cells, agonism, FRET ratio; relative to 1 µM S1P, basal subtracted. actives 0.1% (n = 60,000). AID 373, 2006;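 active = activation above the screen-wide mean plus 3 SD, cut at about 4.5% in these data, passing the limit was not always enough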
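Measure – % activation relative to 1 µM S1P (100%), per plate · System – stable CHO line with human S1P3, Gα16, NFAT-BLA reporter · Timing – cells plated overnight, compound 4 h 37 °C, substrate 2 h RT · Technique – fluorescent BLA substrate, ex 405 nm, em 460/535 nm ratio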
S1P1 ag pot: S1P1 agonists and agonism potentiators, primary screen, cell-based, primary and confirmation screens, CRE-bla reporter. Sphingosine 1-phosphate receptor 1 (Homo sapiens), P21453. S1P1 CRE-bla cells, forskolin, beta-lactamase FRET, potentiator mode; S1P1 agonist co-added at EC20, 2 nM; 100% = saturating reference agonist, 0% = basal. activation, % at 9.5 µM. actives 0.57% (n = 56,000). AID 449, 2006;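 active = activation above a cutoff set at the mean activation of all tested compounds plus 3 SD, cut at about 54% in these data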;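 note: forskolin at 4 µM as EC80 and the EC20 agonist is SEW2871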
D1 allo mod: D1 CRE-luciferase signal change, two-sided – cell-based, HEK293 D1, dopamine EC30, D1 allosteric modulator project, primary screen; D(1A) dopamine receptor (Homo sapiens), P21728; dopamine EC30 potentiation; actives deviate in either direction; B-score at 10 µM; actives 5.9% (n = 58,000); AID 641, 2007;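 active = luminescence count or its row- and column-corrected plate score outside the 99.7% band of the plate's sample wells, on either side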
M1 agonist: M1 muscarinic receptor agonists, primary screen, CHO-M1 cells, Fluo-4 calcium, agonist mode; Muscarinic acetylcholine receptor M1; Fluo-4 calcium fluorescence; active compounds read high; B-score at 10 µM; actives 3% (n = 64,000);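 active = fluorescence rise, raw or as B-score row- and column-corrected plate score, outside the 99.7% band of its plate's samples, either direction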
M1 antag conf: rat M1 muscarinic receptor antagonists, confirmation, CHO cells, Fluo-4 calcium, duplicate; shares compounds with M1 antagonist; ACh EC80 antagonism; active compounds read low; calcium response (max-min fluorescence) at 10 µM; actives 43% (n = 1,700);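 active = calcium response below the same-plate mean of wells given acetylcholine alone at its 80%-effect dose, minus 3 SD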
mGluR4 antag: human mGluR4 response to M1 antagonist hits, M1 allosteric modulator project, cell-based, antagonist mode, secondary assay 1; shares compounds with M1 antagonist; CHO-mGluR4 calcium flux, Fluo-4 fluorescence, glutamate EC80; active compounds read low; fluorescence response (max-min) at 10 µM; actives 0.9% (n = 1,700);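 active = fluorescence response below the plate's average for near-maximal glutamate wells, less 3 SD of those wells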;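 note: raw unnormalized fluorescence span taken in the window right after glutamate addition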
A number is an active result; – = inactive; · = no result shown. Compounds with a hit are over-represented: about 11% of the library has one in this group of screens.

SMILES	M1 antagonist	S1P3 ag	S1P1 ag pot	D1 allo mod	M1 agonist	M1 antag conf	mGluR4 antag
COCCNC(=O)CN1CCN(C(c2ccccc2)c2ccccc2)CC1	-1.2	–	–	–	–	–	–
CCCCOc1ccc(CN2CCCCC2)cc1	-5.1	–	–	–	–	283	–
Cc1cccc(N2CCN(C(=O)n3ccnc3)CC2)c1C	–	–	–	–	–	·	·
CCCCc1c(C)nn(-c2nnc3c4ccccc4n(CC)c3n2)c1C	-2.7	–	–	–	–	–	–
OC(CCN1CCCC1)(c1ccccc1)C1CCCCC1 (centres undefined)	-16	–	–	–	–	17	–
C(=N\n1cnnc1)/c1ccc(-c2ccccc2)cc1	-7.4	–	–	–	–	–	–
CCOC(=O)N1CCC2(CC1)C(C#N)=C(N)Oc1c2c(C)nn1-c1cccc(Cl)c1	–	–	–	–	–	·	·
C/C(=N\O)c1ccc2c3ccccc3n(C)c2c1	·	–	–	–	·	·	·
N#Cc1c(N)nc(SCc2ccccn2)c(C#N)c1-c1cccs1	–	–	–	·	–	·	·
CN(Cc1ccccc1)Cc1nc2c([nH]1)c(=O)n(C)c(=O)n2C	–	·	·	–	–	·	·
COc1ccc(N2C(=O)C3CCCN3C2c2cc(OC)c(OC)c(OC)c2)cc1 (centres undefined)	-2.1	–	–	–	–	–	–
CC1CCCCN1S(=O)(=O)c1ccc2c(c1)CCN2C(=O)C1CCC1 (centres undefined)	–	–	–	–	–	·	·
Cc1nc2ccccc2n1CC(O)Cn1c(C(F)(F)F)nc2ccccc21 (centres undefined)	–	–	–	–	–	·	·
CCC(Sc1nc(C)cc(=O)[nH]1)C(=O)Nc1nnc(C)s1 (centres undefined)	-2.5	–	–	–	–	–	–
O=C(CN1CCC(O)CC1)N1c2ccccc2C=Cc2ccccc21	-5.6	–	–	–	–	243	–
Cc1ccc(C)c(C(C)NC(=O)C2C3CCC(O3)C2C(=O)O)c1 (centres undefined)	–	–	–	–	–	·	·
Cc1oc(-c2ccccc2F)nc1CN1CCC(C(=O)NCc2ccco2)CC1	-3.7	–	–	–	–	–	–
CCOc1cc(C)nc(N2CCN(C3CCCCC3)CC2)n1	-3.3	–	–	–	–	444	–
Cc1noc(NS(=O)(=O)c2ccc(NC(=O)Nc3ccc(Cl)c(Cl)c3)cc2)c1C	–	–	–	–	–	·	·
Cc1cc(=O)n(CC(C)O)c(O)c1C#N (centres undefined)	–	–	–	–	–	·	·
CCCCOC(=O)c1ccc(OC(=O)c2cccnc2)cc1	-5.1	–	–	–	–	–	–
CCOc1ccc(S(=O)(=O)n2c(C)nc3ccccc32)cc1	-2.6	–	–	–	–	202	–
CC1C2C(C)N(C)C(=O)N(C)C2N(C)C(=O)N1C (centres undefined)	–	–	–	–	–	·	·
CN1C(=O)N(C)C2C1NC(=O)N2C (centres undefined)	-9.2	–	–	–	–	–	–
Cc1ccc2c(c1)NC(=O)C(CC(=O)NCCCN1CCN(c3cc(Cl)ccc3C)CC1)O2 (centres undefined)	-2.1	–	–	-2.6	–	332	–
SMILES	M1 antagonist	S1P3 ag	S1P1 ag pot	D1 allo mod	M1 agonist	M1 antag conf	mGluR4 antag
CN(C(=O)c1cc2n(n1)C(C(F)(F)F)CC(c1ccco1)N2)c1ccccc1 (centres undefined)	-2.9	–	–	–	–	–	–
Cc1nn(-c2ccccc2)c2sc(C(=O)OCC(=O)N3CCCCC3)cc12	–	–	–	–	–	·	·
CCN(CC)C(=O)CSc1nnc(-c2cc3ccccc3cc2O)n1CC	-3.4	–	–	–	–	–	–
CCOC(=O)c1c(C)n(C)c2ccc(O)c(CN3CCC(C)CC3)c12	-2	–	–	–	–	–	–
CCOC(=O)c1c(C)[nH]c(NC(=O)N2CCOCC2)c1C	–	–	–	–	–	·	·
Cc1noc(C)c1CSc1nc2ccccc2[nH]1	-1.4	–	–	–	–	435	–
CCOc1cc(S(=O)(=O)n2nc(C)cc2C)ccc1F	-5.2	–	–	·	–	–	–
O=C(C(Cc1ccccc1)n1cccc1)N1CCN(Cc2ccccc2)CC1 (centres undefined)	-16	–	–	–	–	18	–
COC(=O)c1cc(Br)c(=O)n(-c2cc(C)on2)c1	–	–	–	–	–	·	·
CCOC(=O)c1cc2c(ccn2C)n1CC(=O)N1CCN(c2ccccc2OC)CC1	–	–	–	–	–	·	·
CCOC(=O)c1ccc(NC(=O)NCCN2CCCCC2)cc1	-3.4	–	–	–	–	–	–
O=C(Nc1ccc(Cl)cc1)N1CCSCC1	-2.3	·	·	–	–	–	–
CCOC(=O)Cc1csc(NC(=O)CSc2nnc(-c3ccc(C)cc3)o2)n1	–	–	–	–	–	·	·
CCc1c(O)nc(SCC(=O)Nc2ccc3c(c2)CCC3)[nH]c1=O	–	–	–	–	–	·	·
CC(c1ccccc1F)n1cc(C(=O)NCCc2ccco2)nn1 (centres undefined)	–	·	·	–	–	·	·
Cc1cc2c(cc1C)/C(=C\C(N)=O)NC(C)(C)C2	–	–	–	–	–	·	·
C=CCC(O)(CCN1CCCCC1)c1ccccc1 (centres undefined)	-8	–	–	–	–	97	–
COC(=O)c1ccccc1NC(=O)CN1CCN(C23CC4CC(CC(C4)C2)C3)CC1	-11	–	–	–	–	393	–
N#CCSC1=Nc2ccccc2C2=NC(CCC(=O)N3CCN(c4ccccc4)CC3)C(=O)N12 (centres undefined)	–	·	·	–	–	·	·
O=C(CSc1nnc(C23CC4CC(CC(C4)C2)C3)o1)Nc1ccc(N2CCOCC2)c(Cl)c1	–	–	–	–	–	·	·
